Experimental data pooled from the literature.
Compare with care: the assays were run in different laboratories. pIC50: −log10 of the molar value.
CDK7 with cyclin H: Cyclin-dependent kinase 7, with cyclin H (CDK7, Homo sapiens, UniProt P50613)
ACSL4: Long-chain-fatty-acid--CoA ligase 4 (ACSL4, Homo sapiens, UniProt O60488)
HDAC6: Protein deacetylase HDAC6 (HDAC6, Homo sapiens, UniProt Q9UBN7)
SLCO2B1: Solute carrier organic anion transporter family member 2B1 (SLCO2B1, Homo sapiens, UniProt O94956)

Structure (SMILES)	target	read-out	mode	method	pIC50
CN(C)C(=O)c1cc2cnc(Nc3ccc(-c4cccc5c(=O)cc(N6CCOCC6)oc45)cc3)nc2n1C1CCCC1	CDK7 with cyclin H	enzyme activity	inhibitor		< 5.00
CCc1ccc(C(=O)COc2ccc(CC3SC(=O)NC3=O)cc2)nc1 (stereo not shown)	ACSL4	enzyme activity	inhibitor		5.22
O=C1CCC(c2ccc(OCC(=O)OCCCCc3cn(CCCCCCN4CCc5c(c6ccccc6n5Cc5ccc(C(=O)NO)cc5)C4)nn3)cc2)C(=O)N1 (stereo not shown)	HDAC6	enzyme activity	inhibitor	fluorescence	7.31
CN(CCOc1ccc(CC2SC(=O)NC2=O)cc1)c1ccccn1 (stereo not shown)	ACSL4	enzyme activity	inhibitor		5.96
CNS(=O)(=O)c1ccc(Nc2ncc(C(F)(F)F)c([C@H]3CC[C@](C)(O)CC3)n2)c(C)c1	CDK7 with cyclin H	enzyme activity	inhibitor	radiometric	5.67
CN(CCOc1ccccc1)c1ccccn1	ACSL4	enzyme activity	inhibitor		< 4.30
COCCN1CCN(Cc2ccc(-c3n[nH]c4c3C(=O)c3c(NC(=O)NN5CCOCC5)cccc3-4)cc2)CC1	Protein kinase 6 (Plasmodium falciparum, UniProt Q8IDW1)	enzyme activity	inhibitor	radiometric	6.08
Cc1cc(S(=O)(=O)NCCO[C@H]2CC[C@H](CN3CCC(c4ccn5c(N6CCC(=O)NC6=O)cnc5c4)CC3)CC2)ccc1Nc1ncc2cc(Cl)c(=O)n(C3CCCC3)c2n1	CDK7 with cyclin H	enzyme activity	inhibitor	radiometric	5.42
CCc1oc2cc(F)c(F)cc2c1C(=O)c1cc(Br)c(O)c(Br)c1	SLCO2B1	transporter uptake	inhibitor	radiometric	6.87
COC(=O)/C=C/c1ccc(OCCN(C)c2ccccc2)cc1	ACSL4	enzyme activity	inhibitor		5.82
CN(CCCCCCNC(=O)COc1ccc(C2CCC(=O)NC2=O)cc1)Cc1cn(Cc2ccc(C(=O)NO)cc2)c2ccccc12 (stereo not shown)	HDAC6	enzyme activity	inhibitor	fluorescence	7.51
Cc1c(C)c2c(c(C)c1O)CCC(C)(COc1ccc(CC3SC(=O)NC3=O)cc1)O2 (stereo not shown)	ACSL4	enzyme activity	inhibitor		4.58
N=C(N)c1ccc(OCCCCCOc2ccc(C(=N)N)cc2)cc1	Prothrombin (F2, Homo sapiens, UniProt P00734)	enzyme activity	inhibitor	absorbance	< 4.00
COc1ccc(N(Cc2csc(-c3ccccc3)n2)C(=O)CCCCCC(=O)NO)cc1	HDAC6	enzyme activity	inhibitor		8.57
CN1CCC(CNc2ccc3ncc(-c4cccc(OC(F)(F)F)c4)n3n2)CC1	5-hydroxytryptamine receptor 1B (HTR1B, Homo sapiens, UniProt P28222)	cAMP	agonist		7.02
O=C(NO)c1ccc(Cn2cnc3c(Nc4ccc(F)c(Cl)c4)ncnc32)cc1	HDAC6	enzyme activity	inhibitor	fluorescence	8.21
COc1ccc(N(Cc2csc(-c3ccc(Br)cc3)n2)C(=O)CCCCCC(=O)NO)cc1	HDAC6	enzyme activity	inhibitor		8.49
O=C(NO)c1ccc(CN2CCN(c3cccc4cc(S(=O)(=O)c5cccc(F)c5)cnc34)CC2)c(F)c1	HDAC6	enzyme activity	inhibitor	fluorescence	6.27
O=C(COc1ccc(C2CCC(=O)NC2=O)cc1)NCCCCCCN1CCc2c(c3ccccc3n2Cc2ccc(C(=O)NO)cc2)C1 (stereo not shown)	HDAC6	enzyme activity	inhibitor	fluorescence	7.60
O=C(NO)c1ccc(Cn2cnc3c(Nc4ccc(Br)cc4F)ncnc32)cc1	HDAC6	enzyme activity	inhibitor	fluorescence	8.04
CNS(=O)(=O)c1ccc(Nc2ncc(C(F)(F)F)c(N3CCCC(C)(O)C3)n2)c(C)c1 (stereo not shown)	CDK7 with cyclin H	enzyme activity	inhibitor	radiometric	5.60
CN(CCOc1ccc(CC2SC(=O)NC2=O)cc1)c1ccccc1 (stereo not shown)	ACSL4	enzyme activity	inhibitor		6.40
CCc1oc2cc(F)ccc2c1C(=O)c1cc(Br)c(O)c(Br)c1	SLCO2B1	transporter uptake	inhibitor	radiometric	6.13
COC(=O)/C=C/c1ccc(OCCN(C)C(=O)c2ccccc2)cc1	Long-chain-fatty-acid--CoA ligase 4 (ACSL4, Homo sapiens, UniProt O60488, Q302M)	enzyme activity	inhibitor		5.15
N=C(N)NCCCC(=O)O	Alkaline phosphatase, tissue-nonspecific isozyme (Rattus norvegicus, UniProt P08289)	enzyme activity in cells	inhibitor	absorbance	1.82
